Columns and labels:
Type in all cases: functional, cell-based
[1] = Antiproliferative activity against human HL60 cells after 72 hrs by MTT assay; conditions: HL-60, 72 h
Outline: (§1)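 MTT viability after 72 h continuous exposure. Cells seeded 24 h beforehand at 2,000/well (adherent) or 10,000/well (suspension), then given 0, 0.01, 0.1, 0.5, 1.0 or 10.0 μM compound diluted from 10 mM DMSO stock into RPMI or DMEM with 10% FBS, 37°C, 5% CO2. IC50 taken as concentration killing 50% of cells versus untreated culture.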

[2] = Antiproliferative activity against human SKOV3 cells after 72 hrs by MTT assay; conditions: SK-OV-3, 72 h; outline: as §1
[3] = Antiproliferative activity against human HL60/ADR cells after 72 hrs by MTT assay; outline: as §1

SMILES: O=C1/C(=C/N2N=C(c3ccccc3)CC2c2ccccc2O)SC(=S)N1c1cccnc1 (stereo unspecified)
- IC50 [1]: 720 nM
- IC50 [2]: > 10000 nM

SMILES: CC(=O)Oc1ccc(N2C(=O)/C(=C/N3N=C(c4ccc5ccccc5c4)CC3c3ccc(Cl)cc3)SC2=S)cc1 (stereo unspecified)
- IC50 [1]: 1800 nM
- IC50 [2]: > 10000 nM

SMILES: CN1C(=O)/C(=C/N2N=C(c3ccccc3)CC2c2ccccc2O)SC1=S (stereo unspecified)
- IC50 [1]: 2880 nM
- IC50 [2]: 341 nM

SMILES: O=C1NC(=S)S/C1=C\N1N=C(c2ccc3ccccc3c2)CC1c1ccc(Cl)cc1 (stereo unspecified)
- IC50 [1]: 400 nM
- IC50 [2]: 163 nM

SMILES: CC(=O)Oc1ccc(N2C(=O)/C(=C/N3N=C(c4ccc(Cl)cc4)CC3c3ccc(Cl)cc3)SC2=S)cc1 (stereo unspecified)
- IC50 [1]: > 10000 nM
- IC50 [2]: > 10000 nM

SMILES: CCOC(=O)CCN1C(=O)/C(=C/N2N=C(c3ccccc3)CC2c2ccccc2O)SC1=S (stereo unspecified)
- IC50 [1]: > 10000 nM
- IC50 [2]: > 10000 nM

SMILES: CC(=O)Oc1ccc(N2C(=O)/C(=C/N3N=C(c4ccc5ccccc5c4)CC3c3ccccc3O)SC2=S)cc1 (stereo unspecified)
- IC50 [1]: 500 nM
- IC50 [2]: > 10000 nM

SMILES: O=C1NC(=S)/C(=C/N2N=C(c3ccccc3)CC2c2ccccc2O)S1 (stereo unspecified)
- IC50 [1]: 990 nM
- IC50 [2]: 7870 nM

SMILES: COc1cccc2c1C(=O)c1c(O)c3c(c(O)c1C2=O)C[C@@](O)(C(=O)CO)C[C@@H]3O[C@H]1C[C@H](N)[C@H](O)[C@H](C)O1 [DOXORUBICIN]
- IC50 [3]: 8800 nM
- IC50 [1]: 51 nM
- IC50 [2]: 73 nM

SMILES: CC(=O)Oc1cccc(N2C(=O)/C(=C/N3N=C(c4ccc5ccccc5c4)CC3c3ccc(Cl)cc3)SC2=S)c1 (stereo unspecified)
- IC50 [1]: 1020 nM
- IC50 [2]: 2390 nM
